What was measured:
Format in all cases: functional
MOLT-4 = assay: Growth inhibition of human MOLT4 cells
Outline: (§1)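 NCI 60 cancer cell line screen run per the Developmental Therapeutics Program protocol. Dose–response curves were plotted against log10 drug concentration for each cell line within its subpanel, and mean graph midpoint values were calculated.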

HCT-15 = assay: Growth inhibition of human HCT15 cells; outline: as §1
UACC-62 = assay: Growth inhibition of human UACC62 cells
Outline: (§2)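 Assayed in the NCI 60 human cancer cell line panel under the Developmental Therapeutics Program protocol. For each line, dose–response curves were plotted against log10 drug concentration. In the one-dose screen at 10^-5 M, growth was given as percent of untreated control cells, and mean graph midpoint values were averaged.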

NCI-H460 = assay: Growth inhibition of human NCI-H460 cells; outline: as §1
HCC 2998 = assay: Growth inhibition of human HCC2998 cells; outline: as §1
NCI-H322M = assay: Growth inhibition of human NCI-H322M cells; outline: as §1
DU-145 = assay: Growth inhibition of human DU145 cells; outline: as §1
CCRF-CEM = assay: Growth inhibition of human CCRF-CEM cells; outline: as §1
MDA-MB-435 = assay: Growth inhibition of human MDA-MB-435 cells; outline: as §1
SK-MEL-28 = assay: Growth inhibition of human SK-MEL-28 cells; outline: as §2
T47D = assay: Growth inhibition of human T47D cells; outline: as §2
SW-620 = assay: Growth inhibition of human SW620 cells; outline: as §2
SNB-75 = assay: Growth inhibition of human SNB75 cells; outline: as §2
SN12C = assay: Growth inhibition of human SN12C cells; outline: as §2
COLO 205 = assay: Growth inhibition of human COLO205 cells; outline: as §1
MDA-MB-468 = assay: Antiproliferative activity against human MDA-MB-468 cells assessed as cell growth at 10 uM; settings: read-out: Activity
Outline: (§3)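 NCI 60 cell line panel, single-dose screen (10^-5 M) run by the developmental therapeutics program protocol. Results are given as growth percent of treated cells relative to untreated control cells for each line.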

SK-MEL-2 = assay: Growth inhibition of human SK-MEL-2 cells; outline: as §2
A549 = assay: Growth inhibition of human A549 cells; outline: as §1
SNB-19 = assay: Growth inhibition of human SNB19 cells; outline: as §2
NCI/ADR-RES = assay: Growth inhibition of human NCI/ADR-RES cells; outline: as §1
Malme-3M = assay: Growth inhibition of human MALME-3M cells; outline: as §1
MCF7 = assay: Growth inhibition of human MCF7 cells; outline: as §1
UACC-257 = assay: Growth inhibition of human UACC257 cells; outline: as §2
K562 = assay: Growth inhibition of human K562 cells; outline: as §1
M14 = assay: Growth inhibition of human M14 cells; outline: as §1
OVCAR-5 = assay: Growth inhibition of human OVCAR5 cells; outline: as §1
SF-268 = assay: Growth inhibition of human SF268 cells; outline: as §2
NCI-H23 = assay: Growth inhibition of human NCI-H23 cells; outline: as §1
MDA-MB-231 = assay: Growth inhibition of human MDA-MB-231 cells; outline: as §1
IGROV-1 [1] = assay: Antiproliferative activity against human IGROV1 cells assessed as cell growth at 10 uM; settings: read-out: Activity; outline: as §3
A498 = assay: Growth inhibition of human A498 cells; outline: as §1
OVCAR-8 = assay: Growth inhibition of human OVCAR8 cells; outline: as §1
IGROV-1 [2] = assay: Growth inhibition of human IGROV1 cells; outline: as §1
SF-295 = assay: Growth inhibition of human SF295 cells; outline: as §2
SK-MEL-5 = assay: Growth inhibition of human SK-MEL-5 cells; outline: as §2
HL-60(TB) = assay: Growth inhibition of human HL-60(TB) cells
Outline: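 NCI 60-cell-line panel run under the Developmental Therapeutics Program protocol. Dose-response curves are plotted against log10 drug concentration for each cell line within its subpanel, and GI50 is read from these curves.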

HT-29 = assay: Growth inhibition of human HT-29 cells; outline: as §1
NCI-H226 = assay: Growth inhibition of human NCI-H226 cells; outline: as §1
[3] = read-out: LC50 (the source's name)

`O=C1c2ccccc2C(=O)c2c1ccc1nsnc21` was tested, and the GI50 (MOLT-4) was 0.49 µM, the TGI (MOLT-4) was 1.84 µM and the CC50 (MOLT-4; [3]) was 4.71 µM. It also gave a GI50 (HCT-15) of 1.71 µM, a TGI (HCT-15) of 3.72 µM and a CC50 (HCT-15; [3]) of 8.12 µM. It also gave a GI50 (UACC-62) of 1.45 µM, a TGI (UACC-62) of 2.9 µM and a CC50 (UACC-62; [3]) of 5.79 µM. It also gave a GI50 (NCI-H460) of 3.27 µM, a TGI (NCI-H460) of 14.3 µM and a CC50 (NCI-H460; [3]) of 47.3 µM. It also gave a GI50 (HCC 2998) of 16.4 µM, a TGI (HCC 2998) of 33.1 µM and a CC50 (HCC 2998; [3]) of 66.6 µM. For the same compound, the GI50 (NCI-H322M) was 17.4 µM, the TGI (NCI-H322M) was 47.8 µM and the CC50 (NCI-H322M; [3]) was greater than 100 µM. The GI50 (DU-145) was 1.67 µM, the TGI (DU-145) was 3.24 µM and the CC50 (DU-145; [3]) was 6.27 µM. The GI50 (CCRF-CEM) was 1.08 µM, the TGI (CCRF-CEM) was 4.1 µM and the CC50 (CCRF-CEM; [3]) was greater than 100 µM. It also gave a GI50 (MDA-MB-435) of 1.91 µM, a TGI (MDA-MB-435) of 3.31 µM and a CC50 (MDA-MB-435; [3]) of 5.76 µM. For the same compound, the GI50 (SK-MEL-28) was 1.85 µM, the TGI (SK-MEL-28) was 3.38 µM and the CC50 (SK-MEL-28; [3]) was 6.18 µM. The GI50 (T47D) was 1.39 µM, the LC50 (T47D) was 8.27 µM and the TGI (T47D) was 3.39 µM. The GI50 (SW-620) was 1.79 µM, the TGI (SW-620) was 3.5 µM and the CC50 (SW-620; [3]) was 6.84 µM. For the same compound, the GI50 (SNB-75) was 2.03 µM, the TGI (SNB-75) was 5.2 µM and the CC50 (SNB-75; [3]) was 18.6 µM. The GI50 (SN12C) was 1.33 µM, the TGI (SN12C) was 3.17 µM and the CC50 (SN12C; [3]) was 7.56 µM. It also gave a GI50 (COLO 205) of 13.4 µM, a TGI (COLO 205) of 28.9 µM and a CC50 (COLO 205; [3]) of 62.4 µM. The growth at 10 µM (MDA-MB-468) was -73.2%, the GI50 (SK-MEL-2) was 1.68 µM and the TGI (SK-MEL-2) was 4.22 µM. It also gave a CC50 (SK-MEL-2; [3]) of 22.5 µM, a GI50 (A549) of 14.7 µM and a TGI (A549) of 36.6 µM. The CC50 (A549; [3]) was 91 µM, the GI50 (SNB-19) was 2.28 µM and the TGI (SNB-19) was 5.82 µM. It also gave a CC50 (SNB-19; [3]) of 26 µM, a GI50 (NCI/ADR-RES) of 1.86 µM and a TGI (NCI/ADR-RES) of 12.6 µM. It also gave a CC50 (NCI/ADR-RES; [3]) greater than 100 µM, a GI50 (Malme-3M) of 1.66 µM and a TGI (Malme-3M) of 3.15 µM. The CC50 (Malme-3M; [3]) was 5.96 µM, the GI50 (MCF7) was 1.53 µM and the TGI (MCF7) was 3.34 µM. For the same compound, the CC50 (MCF7; [3]) was 7.29 µM, the GI50 (UACC-257) was 1.74 µM and the TGI (UACC-257) was 3.51 µM. It also gave a CC50 (UACC-257; [3]) of 7.09 µM, a GI50 (K562) of 1.92 µM and an LC50 (K562) of 41.2 µM. It also gave a TGI (K562) of 15.9 µM, a GI50 (M14) of 2.15 µM and a TGI (M14) of 4.85 µM. The CC50 (M14; [3]) was greater than 100 µM, the GI50 (OVCAR-5) was 1.91 µM and the TGI (OVCAR-5) was 4.11 µM. It also gave a CC50 (OVCAR-5; [3]) of 8.84 µM, a GI50 (SF-268) of 2.17 µM and a TGI (SF-268) of 5.77 µM. It also gave a CC50 (SF-268; [3]) of 27.7 µM, a GI50 (NCI-H23) of 1.44 µM and a TGI (NCI-H23) of 6.04 µM. It also gave a CC50 (NCI-H23; [3]) greater than 100 µM, a GI50 (MDA-MB-231) of 1.75 µM and an LC50 (concentration killing 50% of cells) (MDA-MB-231) greater than 100 µM. The TGI (MDA-MB-231) was 5.9 µM, the growth at 10 µM (IGROV-1 [1]) was -88.3% and the GI50 (A498) was 12.4 µM. The TGI (A498) was 25.4 µM, the CC50 (A498; [3]) was 52 µM and the GI50 (OVCAR-8) was 1.66 µM. It also gave a TGI (OVCAR-8) of 4.68 µM, a CC50 (OVCAR-8; [3]) of 59.8 µM and a GI50 (IGROV-1 [2]) of 1.36 µM. For the same compound, the TGI (IGROV-1 [2]) was 2.94 µM, the CC50 (IGROV-1 [2]; [3]) was 6.35 µM and the GI50 (SF-295) was 1.9 µM. It also gave a TGI (SF-295) of 4.04 µM, a CC50 (SF-295; [3]) of 8.56 µM and a GI50 (SK-MEL-5) of 1.58 µM. It also gave a TGI (SK-MEL-5) of 2.92 µM, a CC50 (SK-MEL-5; [3]) of 5.41 µM and a GI50 (HL-60(TB)) of 0.16 µM. For the same compound, the TGI (HL-60(TB)) was 0.4 µM, the CC50 (HL-60(TB); [3]) was 0.99 µM and the GI50 (HT-29) was 13.4 µM. For the same compound, the TGI (HT-29) was 50.4 µM, the CC50 (HT-29; [3]) was greater than 100 µM and the GI50 (NCI-H226) was 4.48 µM. The TGI (NCI-H226) was 21.6 µM and the CC50 (NCI-H226; [3]) was 63.7 µM.

With `CC1(C)Nc2ccc3c(c2N1)C(=O)c1ccccc1C3=O` the growth at 10 µM (MDA-MB-468) was 77.2% and the growth at 10 µM (IGROV-1 [1]) was -2.8%.

In the case of `O=C1c2ccccc2C(=O)c2c1ccc1nc(-c3ccc4c(c3)OCO4)[nH]c21`, the growth at 10 µM (MDA-MB-468) is reported as 96.4% and the growth at 10 µM (IGROV-1 [1]) is reported as 93.3%.

From ChEMBL document CHEMBL1152649, “Synthesis, cytotoxicity and human telomerase inhibition activities of a series of 1,2-heteroannelated anthraquinones and anthra[1,2-d]imidazole-6,11-dione homologues” (2009)
